ChEMBL document CHEMBL1649098 (ACS Med Chem Lett, 2011)
Active and inactive are the calls of the source.

How the values were obtained:
[1] = test system: Hepatocyte; assay: Metabolic stability in human hepatocytes assessed as glutathione conjugate formation; assay type: ADME, cell-based
How it was run: (§1)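 Reactive metabolite potential was assessed by looking for glutathione conjugates in rat or human hepatocyte incubations.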

[2] = test system: Liver microsomes; assay: Protein binding in human liver microsomes at 0.8 mg/mL protein concentration; assay type: ADME, Microsome
How it was run: (§2)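 Human liver microsomes at 0.8 mg/mL protein were used for half-life and microsomal protein binding. These in vitro data were used to predict human blood clearance.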

[3] = Cmax in rat at 1 mg/kg, po; assay type: ADME, organism-based; parameters: dose 1 mg/kg, route oral; conditions: in vivo
How it was run: (§3)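 Plasma pharmacokinetics used 1 mg/kg in rat and 0.5 mg/kg in dog, given iv and po. The iv formulation was 5% dimethylacetamide/95% (40% SBE-cyclodextrin in water). Oral dosing was a methylcellulose suspension of crystalline material.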

[4] = Tmax in dog at 0.5 mg/kg, iv or 0.5 mg/kg, po; assay type: ADME, organism-based, Canis lupus familiaris; conditions: in vivo; how it was run: as §3
[5] = Volume of distribution at steady state in dog at 0.5 mg/kg, iv or 0.5 mg/kg, po; assay type: ADME, organism-based, Canis lupus familiaris; conditions: in vivo, read-out: Vdss; how it was run: as §3
[6] = test system: Canis familiaris; assay: Oral bioavailability in dog at 0.5 mg/kg, iv; assay type: ADME, organism-based, Canis lupus familiaris; conditions: in vivo; how it was run: as §3
[7] = Clearance in dog at 0.5 mg/kg, iv or 0.5 mg/kg, po; assay type: ADME, organism-based, Canis lupus familiaris; conditions: in vivo; how it was run: as §3
[8] = Cmax in dog at 0.5 mg/kg, po; assay type: ADME, organism-based, Canis lupus familiaris; parameters: dose 0.5 mg/kg, route oral; conditions: in vivo; how it was run: as §3
[9] = species: Mus musculus; assay: Inhibition of fluorophosphonate-reactive serine proteases in mouse liver soluble proteomes at 100 uM by competitive activity based protein profiling
How it was run: (§4)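 Competitive activity-based protein profiling used human and mouse brain membrane and soluble liver proteomes. Each was treated with compound at 10 or 100 μM or with DMSO, then labelled with FP-rhodamine. Serine hydrolases were resolved on fluorescent gels. Enzymes with reduced labelling intensity in the presence of inhibitor were scored as targets.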

[10] = test system: Rattus norvegicus; assay: Antihyperalgesic activity in Sprague-Dawley rat model of complete Freund's adjuvant-induced inflammatory pain model assessed as reduction in mechanical allodynia at 0.1 mg/kg, po measured 4 hrs post dose; assay type: functional, organism-based; parameters: dose 0.1 mg/kg
How it was run: (§5)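 CFA was injected subcutaneously into the plantar surface of the rat hind paw. Oral dosing at 0.1-10 mg/kg began 5 days post-injection, once mechanical paw withdrawal threshold had fallen. Mechanical allodynia was read as paw withdrawal threshold 4 h after dosing. n=8 rats per group; significance versus vehicle-treated groups at p<0.05.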

[11] = test system: MDCK; assay: Apparent permeability from basolateral to apical side of MDCK cells; assay type: ADME, cell-based, Canis lupus familiaris; conditions: dog
[12] = test system: Hepatocyte; assay: Metabolic stability in rat hepatocytes assessed as glutathione conjugate formation; assay type: ADME, cell-based; how it was run: as §1
[13] = target: T1, Fatty-acid amide hydrolase 1 (Homo sapiens) (UniProt O00519); conditions: 10 uM
T1 sequence (whole entry): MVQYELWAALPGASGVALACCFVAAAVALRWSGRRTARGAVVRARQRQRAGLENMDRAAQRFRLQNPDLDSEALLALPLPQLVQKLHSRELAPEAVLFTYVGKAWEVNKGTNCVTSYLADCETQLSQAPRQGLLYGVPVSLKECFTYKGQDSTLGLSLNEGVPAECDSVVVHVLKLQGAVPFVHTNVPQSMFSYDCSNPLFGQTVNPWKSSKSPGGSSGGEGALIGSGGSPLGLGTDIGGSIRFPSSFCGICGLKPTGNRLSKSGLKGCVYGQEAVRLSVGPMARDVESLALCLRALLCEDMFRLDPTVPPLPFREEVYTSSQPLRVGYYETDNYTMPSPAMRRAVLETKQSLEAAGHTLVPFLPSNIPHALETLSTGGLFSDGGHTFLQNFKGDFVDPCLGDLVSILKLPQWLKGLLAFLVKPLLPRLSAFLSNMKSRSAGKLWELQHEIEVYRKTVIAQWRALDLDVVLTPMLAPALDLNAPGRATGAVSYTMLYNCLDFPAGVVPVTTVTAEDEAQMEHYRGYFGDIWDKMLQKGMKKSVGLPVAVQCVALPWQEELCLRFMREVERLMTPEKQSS

[14] = Tmax in rat at 1 mg/kg, iv or 1 mg/kg, po; assay type: ADME, organism-based; conditions: in vivo; how it was run: as §3
[15] = target: T2, Fatty-acid amide hydrolase 1 (Mus musculus) (UniProt O08914); assay: Inhibition of FAAH in mouse brain membrane proteomes at 100 uM by competitive activity based protein profiling; assay type: cell membranes; how it was run: as §4
T2 sequence (whole entry): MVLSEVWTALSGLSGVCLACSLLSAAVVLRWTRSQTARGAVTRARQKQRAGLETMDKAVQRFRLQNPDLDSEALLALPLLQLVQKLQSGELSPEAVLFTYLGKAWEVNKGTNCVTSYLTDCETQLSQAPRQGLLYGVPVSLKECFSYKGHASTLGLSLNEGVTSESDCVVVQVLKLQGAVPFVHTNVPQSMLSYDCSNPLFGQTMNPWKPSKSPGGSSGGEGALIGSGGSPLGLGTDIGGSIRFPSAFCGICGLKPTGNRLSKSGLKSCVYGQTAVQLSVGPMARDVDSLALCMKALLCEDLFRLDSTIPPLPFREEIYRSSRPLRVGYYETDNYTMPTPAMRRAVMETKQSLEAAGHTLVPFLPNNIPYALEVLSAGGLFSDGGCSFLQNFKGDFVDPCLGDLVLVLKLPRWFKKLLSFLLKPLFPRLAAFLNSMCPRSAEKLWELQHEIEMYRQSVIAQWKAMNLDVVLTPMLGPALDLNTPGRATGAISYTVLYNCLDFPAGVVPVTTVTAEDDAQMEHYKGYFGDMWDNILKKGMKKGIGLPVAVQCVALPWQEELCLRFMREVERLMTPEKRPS

[16] = test system: MDCK; assay: Apparent permeability from apical to basolateral side of MDCK cells; assay type: ADME, cell-based, Canis lupus familiaris; conditions: dog
[17] = target: T2, Fatty-acid amide hydrolase 1 (Mus musculus); assay: Inhibition of FAAH in mouse brain membrane proteomes at 10 uM by competitive activity based protein profiling; assay type: cell membranes; how it was run: as §4
[18] = Oral bioavailability in rat at 1 mg/kg; assay type: ADME, organism-based; conditions: in vivo; how it was run: as §3
[19] = species: Homo sapiens; assay: Inhibition of fluorophosphonate-reactive serine proteases in human liver soluble proteomes at 100 uM by competitive activity based protein profiling; how it was run: as §4
[20] = Volume of distribution at steady state in rat at 1 mg/kg, iv or 1 mg/kg, po; assay type: ADME, organism-based; conditions: in vivo, read-out: Vdss; how it was run: as §3
[21] = Half life in dog at 0.5 mg/kg, iv; assay type: ADME, organism-based, Canis lupus familiaris; parameters: dose 0.5 mg/kg, route intravenous; conditions: in vivo; how it was run: as §3
[22] = test system: Rattus norvegicus; assay: Antihyperalgesic activity in orally dosed Sprague-Dawley rat model of complete Freund's adjuvant-induced inflammatory pain model assessed as reduction in mechanical allodynia measured 4 hrs post dose; assay type: functional; how it was run: as §5
[23] = Clearance in rat at 1 mg/kg, iv or 1 mg/kg, po; assay type: ADME, organism-based; conditions: in vivo; how it was run: as §3
[24] = test system: Liver microsomes; assay: Half life in human liver microsomes at 0.8 mg/mL protein concentration; assay type: ADME, Microsome; how it was run: as §2
[25] = target: T1, Fatty-acid amide hydrolase 1 (Homo sapiens); conditions: 100 uM
[26] = Half life in rat at 1 mg/kg, iv; assay type: ADME, organism-based; parameters: dose 1 mg/kg, route intravenous; conditions: in vivo; how it was run: as §3
[27] = target: T3, Fatty-acid amide hydrolase 1 (Homo sapiens, UniProt O00519); assay: Inhibition of His-tagged human FAAH N-terminal transmembrane-deleted truncated form expressed in Escherichia coli preincubated for 60 mins before oleamide substrate addition
T3 sequence (O00519 whole entry): T1 sequence (whole entry)
How it was run: (§6)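 IC50 was determined after a 60 min preincubation of inhibitor with human or rat FAAH.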

[28] = target: T4, Fatty-acid amide hydrolase 1 (Rattus norvegicus, UniProt P97612); assay: Irreversible inhibition of His-tagged rat FAAH N-terminal transmembrane-deleted truncated form expressed in Escherichia coli preincubated for 60 mins before oleamide substrate addition; how it was run: as §6
T4 sequence (P97612 whole entry): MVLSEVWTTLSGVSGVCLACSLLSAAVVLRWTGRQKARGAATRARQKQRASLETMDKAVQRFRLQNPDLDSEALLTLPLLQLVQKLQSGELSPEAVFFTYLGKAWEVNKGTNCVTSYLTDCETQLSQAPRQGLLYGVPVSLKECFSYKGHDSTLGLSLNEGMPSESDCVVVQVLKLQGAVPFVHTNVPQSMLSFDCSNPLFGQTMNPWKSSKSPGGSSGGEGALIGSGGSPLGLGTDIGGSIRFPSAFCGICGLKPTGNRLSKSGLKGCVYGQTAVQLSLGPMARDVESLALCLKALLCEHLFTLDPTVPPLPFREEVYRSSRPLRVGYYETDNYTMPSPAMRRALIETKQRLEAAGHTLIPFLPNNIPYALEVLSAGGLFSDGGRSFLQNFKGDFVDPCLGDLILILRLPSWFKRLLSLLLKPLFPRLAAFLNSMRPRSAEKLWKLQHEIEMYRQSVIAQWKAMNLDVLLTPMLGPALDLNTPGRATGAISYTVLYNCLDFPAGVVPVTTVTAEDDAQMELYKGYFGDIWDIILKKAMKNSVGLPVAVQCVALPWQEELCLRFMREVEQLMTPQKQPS

[29] = target: Cytochrome P450 2D6 (Homo sapiens, UniProt P10635); assay: Inhibition of CYP2D6; assay type: ADME
How it was run: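 CYP inhibition was tested in human liver microsomes with relevant probe substrates.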

Cytochrome P450 2D6, sequence (P10635 whole entry): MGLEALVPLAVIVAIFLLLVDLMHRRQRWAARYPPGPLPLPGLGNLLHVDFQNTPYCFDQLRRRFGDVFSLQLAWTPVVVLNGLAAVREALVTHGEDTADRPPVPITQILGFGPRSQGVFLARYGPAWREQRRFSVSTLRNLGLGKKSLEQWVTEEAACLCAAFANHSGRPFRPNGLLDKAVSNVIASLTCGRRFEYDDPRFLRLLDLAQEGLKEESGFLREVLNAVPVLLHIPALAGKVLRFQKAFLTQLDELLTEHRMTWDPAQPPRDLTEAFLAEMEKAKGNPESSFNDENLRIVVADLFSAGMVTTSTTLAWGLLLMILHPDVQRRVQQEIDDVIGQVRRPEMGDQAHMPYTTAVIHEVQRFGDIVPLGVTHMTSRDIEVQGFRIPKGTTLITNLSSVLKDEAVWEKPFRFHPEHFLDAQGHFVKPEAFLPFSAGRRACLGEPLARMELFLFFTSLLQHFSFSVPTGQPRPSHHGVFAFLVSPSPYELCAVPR

Stability [1]: Stable
PB [2]: 90%
Cmax [3]: 256 ng/mL
Tmax [4]: 1 h
Vd [5]: 2.9 L/kg
F [6]: 58%
clearance [7]: 1.3 mL/min/kg
Cmax [8]: 240 ng/mL
inhibition [9]: inactive
permeability [11]: 20.2 ×10⁻⁶ cm/s
Stability [12]: Stable
inhibition [13]: Active
Tmax [14]: 4 h
inhibition [15]: Active
permeability [16]: 15.2 ×10⁻⁶ cm/s
inhibition [17]: Active
bioavailability [18]: 88%
inhibition [19]: inactive
Vd [20]: 3.2 L/kg
half-life [21]: 35.2 h
clearance [23]: 3 mL/min/kg
t1/2 [24]: 1.75 h
inhibition [25]: Active
half-life [26]: 14.3 h
IC50 [27]: 7.2 nM
IC50 [28]: 7.4 nM
IC50 [29]: 14500 nM
SMILES: O=C(Nc1cccnn1)N1CCC(=Cc2cccc(Oc3ccc(C(F)(F)F)cn3)c2)CC1
inhibition [10]: Active
MED [22]: 0.1 mg/kg
